What all share (format): functional, cell-based
In one assay the test system is A549. Description: Growth inhibition of human A549 cells after 72 hrs by SRB assay. As to conditions: A549, 72 h. The procedure, abridged: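 A-549 cells were seeded at 2 × 10³ cells/well. Various sample concentrations were tested in triplicate over 72 h at 37 °C under 5% CO₂. Absorbance was read at 520 nm. GI₅₀ was assigned as the concentration giving 50% growth inhibition.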

The test system of a further assay is A-431. Description: Growth inhibition of human A431 cells after 72 hrs by SRB assay. The settings on record: A-431, 72 h. The method, boiled down:
(§1)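 Cells were seeded at 5 × 10³ cells/well in 96-well plates. Various sample concentrations were added in triplicate, and plates were incubated for 72 h at 37 °C in 5% CO₂. Optical density was read at 520 nm. GI₅₀ was taken as the concentration inhibiting cell growth by 50%.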

The subject of a further assay is HCT-15. Description: Growth inhibition of human HCT15 cells after 72 hrs by SRB assay. As to conditions: HCT-15, 72 h. The procedure, abridged: as §1
A further assay has as its system KB. Description: Growth inhibition of human KB cells after 72 hrs by SRB assay. The procedure, abridged:
as §1

A further assay relates to SK-MEL-2. Description: Growth inhibition of human SK-MEL-2 cells after 72 hrs by SRB assay. The settings on record: SK-MEL-2, 72 h. The procedure, abridged:
as §1

A further assay has as its system SK-OV-3. Description: Growth inhibition of human SKOV3 cells after 72 hrs by SRB assay. As to conditions: SK-OV-3, 72 h.

Structures are written as SMILES. In brackets after ≈: the same amount, converted by molar mass.

For `Cc1cc(=O)c2ccc(O)c(CN(Cc3ccccc3)Cc3ccccc3)c2o1`, the half-maximal inhibitory concentration (IC50) in the assay with A549 was determined as 11.9 µg/mL (≈ 30.9 µM); in the assay with A-431, 19.5 µg/mL (≈ 50.6 µM); in the assay on HCT-15 it was 11.3 µg/mL (≈ 29.4 µM); in the assay with KB it was 15.1 µg/mL (≈ 39.2 µM); with SK-MEL-2, 17.8 µg/mL (≈ 46.1 µM); in the assay on SK-OV-3, 19 µg/mL (≈ 49.2 µM).

On to `COc1ccc(CN(Cc2ccccc2)Cc2c(O)ccc3c(=O)cc(C)oc23)cc1`, for which the IC50 came out at 14.1 µg/mL (≈ 34 µM) with A549; 44.7 µg/mL (≈ 108 µM) in the assay on A-431; 10.7 µg/mL (≈ 25.8 µM) with HCT-15; 42.7 µg/mL (≈ 103 µM) in the assay on KB; 78.6 µg/mL (≈ 189 µM) in the assay on SK-MEL-2; 24.5 µg/mL (≈ 59.1 µM) with SK-OV-3.

As for `Cc1cc(=O)c2ccc(O)c(CN(CCc3ccccc3)Cc3ccccc3)c2o1`, the IC50 with A549 stood at 12.3 µg/mL (≈ 30.9 µM); in the assay with A-431, 18.5 µg/mL (≈ 46.3 µM); in the assay with HCT-15 it was 11.7 µg/mL (≈ 29.3 µM); in the assay with KB, 14.5 µg/mL (≈ 36.3 µM); in the assay with SK-MEL-2 it was 17.4 µg/mL (≈ 43.5 µM); in the assay with SK-OV-3, 21.6 µg/mL (≈ 54 µM).

On to `COc1ccc(CCN(Cc2ccccc2)Cc2c(O)ccc3c(=O)cc(C)oc23)cc1`, for which the IC50 with A549 turned out to be 16.6 µg/mL (≈ 38.7 µM); in the assay on A-431, 25.2 µg/mL (≈ 58.7 µM); in the assay with HCT-15, 15.8 µg/mL (≈ 36.8 µM); with KB, 16.1 µg/mL (≈ 37.4 µM); in the assay on SK-MEL-2, 19.9 µg/mL (≈ 46.4 µM); with SK-OV-3, 65 µg/mL (≈ 151 µM).

For the compound `COc1ccc(CCN(Cc2ccccc2)Cc2c(O)ccc3c(=O)cc(C)oc23)cc1OC`, the IC50 with A549 is 26.1 µg/mL (≈ 56.8 µM); in the assay on A-431, > 100 µg/mL; in the assay on HCT-15, 31.5 µg/mL (≈ 68.5 µM); in the assay on KB, 24.3 µg/mL (≈ 53 µM); in the assay on SK-MEL-2, 21.9 µg/mL (≈ 47.6 µM); in the assay with SK-OV-3 it was 41.7 µg/mL (≈ 90.7 µM).

In the case of `CCN(Cc1ccc(OC)cc1)Cc1c(O)ccc2c(=O)cc(C)oc12`, the IC50 is 38.7 µg/mL (≈ 110 µM) in the assay on A549; 41.9 µg/mL (≈ 119 µM) with A-431; 22.4 µg/mL (≈ 63.5 µM) in the assay on HCT-15; 47.4 µg/mL (≈ 134 µM) with KB; 60.3 µg/mL (≈ 171 µM) in the assay on SK-MEL-2; 57.5 µg/mL (≈ 163 µM) with SK-OV-3.

`COc1ccc(CN(Cc2ccc([N+](=O)[O-])cc2)Cc2c(O)ccc3c(=O)cc(C)oc23)cc1`: the half-maximal inhibitory concentration (IC50) with A549 was 24.5 µg/mL (≈ 53.1 µM); in the assay with A-431, > 100 µg/mL; in the assay on HCT-15 it was 28.6 µg/mL (≈ 62.1 µM); in the assay on KB, 24.4 µg/mL (≈ 53 µM); in the assay on SK-MEL-2, > 100 µg/mL; in the assay on SK-OV-3, > 100 µg/mL.

Take `COc1ccc(CN(Cc2ccc3ccccc3c2)Cc2c(O)ccc3c(=O)cc(C)oc23)cc1`: the IC50 in the assay with A549 was 6.01 µg/mL (≈ 12.9 µM); with A-431, 16.4 µg/mL (≈ 35.2 µM); in the assay on HCT-15 it was 6.89 µg/mL (≈ 14.8 µM); with KB it was 17.6 µg/mL (≈ 37.8 µM); in the assay on SK-MEL-2, > 100 µg/mL; with SK-OV-3 it was > 100 µg/mL.

Regarding `COc1ccc(CN(Cc2ccc(OC)cc2)Cc2c(O)ccc3c(=O)cc(C)oc23)cc1`, the IC50 was 62.5 µg/mL (≈ 140 µM) with A549; 38.9 µg/mL (≈ 87.3 µM) with A-431; 53.7 µg/mL (≈ 121 µM) in the assay on HCT-15; 17.8 µg/mL (≈ 39.9 µM) in the assay on KB; 31.6 µg/mL (≈ 71 µM) in the assay with SK-MEL-2; > 100 µg/mL with SK-OV-3.

`CCN(CCc1ccccc1)Cc1c(O)ccc2c(=O)cc(C)oc12`: the IC50 with A549 was 32.7 µg/mL (≈ 96.8 µM); in the assay on A-431, > 100 µg/mL; with HCT-15, 43.2 µg/mL (≈ 128 µM); with KB, 32.6 µg/mL (≈ 96.6 µM); in the assay with SK-MEL-2, 57.5 µg/mL (≈ 171 µM); in the assay with SK-OV-3 it was > 100 µg/mL.

With `Cc1cc(=O)c2ccc(O)c(CN(CCc3ccccc3)Cc3ccc([N+](=O)[O-])cc3)c2o1`, the IC50 with A549 is 9.92 µg/mL (≈ 22.3 µM); with A-431, 61 µg/mL (≈ 137 µM); with HCT-15 it was 7.68 µg/mL (≈ 17.3 µM); in the assay on KB it was 10.8 µg/mL (≈ 24.4 µM); with SK-MEL-2 it was 74.1 µg/mL (≈ 167 µM); in the assay with SK-OV-3, > 100 µg/mL.

For `COc1ccc(CN(CCc2ccccc2)Cc2c(O)ccc3c(=O)cc(/C=C/c4ccccc4)oc23)cc1`, the IC50 was 17.9 µg/mL (≈ 34.6 µM) in the assay on A549, 49.4 µg/mL (≈ 95.4 µM) with HCT-15, 35 µg/mL (≈ 67.6 µM) in the assay with KB and > 100 µg/mL with SK-MEL-2.
